According to ChEMBL document CHEMBL1121744, “Synthesis and antihypertensive activity of a series of 8-substituted 1-oxa-3,8-diazaspiro[4.5]decan-2-ones” (J Med Chem, 1981):
Where “and” joins values, the source holds several entries; their conditions need not be identical. Equal entries are not always repeated. Calls of active or inactive are those of the source. No cut-off for these calls is given here.

Columns and labels:
[1] = Distribution coefficient between 1-Octanol and phosphate buffer at pH7.4; assay type: physicochemical; conditions: 1-octanol/phosphate buffer, pH 7.4
How it was run: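 Octanol/buffer distribution measured at pH 7.4 in phosphate with sodium chloride. Either HPLC (0.004 M) or shake flask.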

[2] = tested on: Rattus norvegicus; experiment: Antihypertensive activity as percentage fall in systolic blood pressure in spontaneously hypertensive rats after a period of 3 hr for a dose of 50 mg/kg po; NS=Not significant; assay type: functional, organism-based; set-up: dose 50 mg/kg; conditions: Artery
How it was run: (§1)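 Male Okamoto-Aoki SHR, trained, in groups of four matched for systolic pressure, with a concurrent vehicle control group. Oral dosing on two consecutive mornings, in water as solution or suspension at 0.1 mL/10 g. On day 2 rats were restrained at 30.0 ± 1.0 °C. Tail-cuff systolic pressure, four traces per rat, read at each hour. Per cent fall versus control; 1-tail t test, p ≤ 0.05.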

[3] = tested on: Rattus norvegicus; experiment: Antihypertensive activity as percentage fall in systolic blood pressure in spontaneously hypertensive rats after a period of 4 hr for a dose of 50 mg/kg po; NS=Not significant; assay type: functional, organism-based; set-up: dose 50 mg/kg; conditions: Artery; how it was run: as §1
[4] = tested on: Rattus norvegicus; experiment: Antihypertensive activity as percentage fall in systolic blood pressure in spontaneously hypertensive rats after a period of 1 hr for a dose of 50 mg/kg po; NS=Not significant; assay type: functional, organism-based; set-up: dose 50 mg/kg; conditions: Artery; how it was run: as §1
[5] = tested on: Rattus norvegicus; experiment: Antihypertensive activity as percentage fall in systolic blood pressure in spontaneously hypertensive rats after a period of 2 hr for a dose of 50 mg/kg po; NS=Not significant; assay type: functional, organism-based; set-up: dose 50 mg/kg; conditions: Artery; how it was run: as §1
[6] = tested on: Rattus norvegicus; experiment: The antihypertensive activity as percentage fall in systolic blood pressure in spontaneously hypertensive rats after a period of 1 hr for a dose of 50 mg/kg po
[7] = tested on: Rattus norvegicus; experiment: The antihypertensive activity as percentage fall in systolic blood pressure in spontaneously hypertensive rats after a period of 3 hr for a dose of 50 mg/kg po
[8] = tested on: Rattus norvegicus; experiment: The antihypertensive activity as percentage fall in systolic blood pressure in spontaneously hypertensive rats after a period of 4 hr for a dose of 50 mg/kg po
[9] = tested on: Rattus norvegicus; experiment: The antihypertensive activity as percentage fall in systolic blood pressure in spontaneously hypertensive rats after a period of 2 hr for a dose of 50 mg/kg po
[10] = target: T1, Adrenergic receptor alpha-2 (Rattus norvegicus, UniProt P22086+P19328+P22909); experiment: Antagonistic potency of compound for Alpha-2 adrenergic receptor; assay type: functional
T1 sequence (P22086 whole entry): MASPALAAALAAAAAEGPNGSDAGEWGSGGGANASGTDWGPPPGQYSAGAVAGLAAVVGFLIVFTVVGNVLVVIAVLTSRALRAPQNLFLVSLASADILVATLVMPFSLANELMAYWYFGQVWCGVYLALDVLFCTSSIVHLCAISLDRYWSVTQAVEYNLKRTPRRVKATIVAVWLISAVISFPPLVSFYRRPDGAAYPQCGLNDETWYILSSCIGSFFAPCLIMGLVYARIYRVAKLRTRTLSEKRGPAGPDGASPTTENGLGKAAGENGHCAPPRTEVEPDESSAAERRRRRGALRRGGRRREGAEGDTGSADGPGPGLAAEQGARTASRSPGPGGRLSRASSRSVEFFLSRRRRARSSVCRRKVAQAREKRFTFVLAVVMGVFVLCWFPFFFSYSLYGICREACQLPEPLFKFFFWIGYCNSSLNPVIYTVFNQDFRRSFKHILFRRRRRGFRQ
T1 sequence (P19328 whole entry): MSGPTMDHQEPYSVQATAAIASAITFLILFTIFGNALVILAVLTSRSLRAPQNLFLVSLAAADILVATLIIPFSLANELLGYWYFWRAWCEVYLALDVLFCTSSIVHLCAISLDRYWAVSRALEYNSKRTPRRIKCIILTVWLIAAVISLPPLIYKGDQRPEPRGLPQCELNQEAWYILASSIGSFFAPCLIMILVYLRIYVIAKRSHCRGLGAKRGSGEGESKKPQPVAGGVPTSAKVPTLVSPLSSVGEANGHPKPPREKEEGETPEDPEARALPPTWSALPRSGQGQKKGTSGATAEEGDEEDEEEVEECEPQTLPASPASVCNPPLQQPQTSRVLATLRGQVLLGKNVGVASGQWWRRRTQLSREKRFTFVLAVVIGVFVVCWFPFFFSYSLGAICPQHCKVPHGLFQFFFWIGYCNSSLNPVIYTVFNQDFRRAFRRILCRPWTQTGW
T1 sequence (P22909 whole entry): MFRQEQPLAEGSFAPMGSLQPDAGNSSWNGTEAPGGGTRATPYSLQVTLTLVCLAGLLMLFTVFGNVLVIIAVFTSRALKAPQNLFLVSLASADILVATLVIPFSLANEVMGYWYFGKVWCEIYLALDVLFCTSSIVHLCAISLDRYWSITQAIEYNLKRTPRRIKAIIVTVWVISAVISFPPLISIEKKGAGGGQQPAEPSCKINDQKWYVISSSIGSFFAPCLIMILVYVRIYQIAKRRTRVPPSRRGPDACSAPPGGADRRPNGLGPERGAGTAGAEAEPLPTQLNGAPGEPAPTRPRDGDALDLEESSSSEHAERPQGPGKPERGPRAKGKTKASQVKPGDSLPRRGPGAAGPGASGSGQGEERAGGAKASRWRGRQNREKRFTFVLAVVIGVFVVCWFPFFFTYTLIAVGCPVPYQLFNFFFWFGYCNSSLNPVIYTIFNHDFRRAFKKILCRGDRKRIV

[11] = target: T2, Adrenergic receptor alpha-1 (Rattus norvegicus, UniProt P15823+P23944+P43140); experiment: Antagonistic potency of compound for Alpha-1 adrenergic receptor; assay type: functional
T2 sequence (P15823 whole entry): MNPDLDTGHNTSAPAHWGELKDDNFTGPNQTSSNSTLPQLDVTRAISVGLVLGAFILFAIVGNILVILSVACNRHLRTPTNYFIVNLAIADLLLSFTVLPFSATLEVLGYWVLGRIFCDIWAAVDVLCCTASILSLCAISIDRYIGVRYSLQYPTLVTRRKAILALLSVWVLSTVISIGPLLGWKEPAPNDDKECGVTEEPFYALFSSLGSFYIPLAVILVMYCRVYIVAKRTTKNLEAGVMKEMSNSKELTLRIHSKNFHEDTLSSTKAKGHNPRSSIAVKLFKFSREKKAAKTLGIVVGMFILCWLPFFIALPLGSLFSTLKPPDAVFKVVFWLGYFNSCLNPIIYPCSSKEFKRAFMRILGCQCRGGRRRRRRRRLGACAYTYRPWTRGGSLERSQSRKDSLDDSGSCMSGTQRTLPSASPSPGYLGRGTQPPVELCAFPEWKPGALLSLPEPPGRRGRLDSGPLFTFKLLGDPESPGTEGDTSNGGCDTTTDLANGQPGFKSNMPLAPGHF
T2 sequence (P23944 whole entry): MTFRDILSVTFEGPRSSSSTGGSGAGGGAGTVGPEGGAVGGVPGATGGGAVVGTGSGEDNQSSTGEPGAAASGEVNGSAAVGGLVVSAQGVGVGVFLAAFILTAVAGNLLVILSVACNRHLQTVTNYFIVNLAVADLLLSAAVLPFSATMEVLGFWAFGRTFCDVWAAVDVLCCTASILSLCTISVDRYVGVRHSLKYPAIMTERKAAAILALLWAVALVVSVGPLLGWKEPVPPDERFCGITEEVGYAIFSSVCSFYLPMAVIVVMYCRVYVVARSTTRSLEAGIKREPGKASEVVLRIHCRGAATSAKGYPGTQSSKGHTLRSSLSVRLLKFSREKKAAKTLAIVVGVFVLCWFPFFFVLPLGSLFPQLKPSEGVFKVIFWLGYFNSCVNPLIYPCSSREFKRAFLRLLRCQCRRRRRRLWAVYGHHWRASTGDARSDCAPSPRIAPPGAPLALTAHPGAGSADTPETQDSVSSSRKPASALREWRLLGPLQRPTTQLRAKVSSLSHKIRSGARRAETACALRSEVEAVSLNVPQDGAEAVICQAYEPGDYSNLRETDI
T2 sequence (P43140 whole entry): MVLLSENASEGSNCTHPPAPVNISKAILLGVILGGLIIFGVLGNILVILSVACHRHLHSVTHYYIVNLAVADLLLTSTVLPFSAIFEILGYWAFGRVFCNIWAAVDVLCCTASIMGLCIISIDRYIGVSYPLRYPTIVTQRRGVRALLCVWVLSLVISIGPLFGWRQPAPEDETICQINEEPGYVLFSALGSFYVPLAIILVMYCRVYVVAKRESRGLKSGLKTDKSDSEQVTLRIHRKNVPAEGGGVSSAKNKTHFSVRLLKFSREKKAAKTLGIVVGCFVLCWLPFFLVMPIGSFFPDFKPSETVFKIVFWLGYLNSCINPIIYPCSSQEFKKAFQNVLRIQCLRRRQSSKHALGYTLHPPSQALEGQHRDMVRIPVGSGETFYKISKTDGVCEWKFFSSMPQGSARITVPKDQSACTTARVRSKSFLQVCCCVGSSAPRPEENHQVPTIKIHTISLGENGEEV

[12] = tested on: Rattus norvegicus; experiment: Antihypertensive activity as percentage fall in systolic blood pressure in spontaneously hypertensive rats after a period of 1 hr for a dose of 50 mg/kg; assay type: functional, Artery
How it was run: (§2)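 Male Okamoto-Aoki SHR, trained, in groups of four matched for mean systolic pressure; one group per run received water vehicle. Oral dosing in water (0.1 mL per 10 g) on two consecutive mornings. After the day-2 dose, rats were restrained at 30.0 ± 1.0 °C. Systolic pressure was read by tail cuff (inflated to 300 mmHg, first pulse) at 1–4 h. % fall is versus the untreated control group, by 1-tail t test (p ≤ 0.05).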

[13] = tested on: Rattus norvegicus; experiment: Percentage fall in systolic blood pressure in spontaneously hypertensive rats after 2 hr following 50 mg/kg p.o.; assay type: functional, Artery; conditions: route oral, 50 mg/kg; how it was run: as §2
[14] = tested on: Rattus norvegicus; experiment: Percentage fall in systolic blood pressure in spontaneously hypertensive rats after 3 h following 50 mg/kg p.o.; assay type: functional, Artery; conditions: route oral; how it was run: as §2
[15] = tested on: Rattus norvegicus; experiment: The antihypertensive activity as percentage fall in systolic blood pressure in spontaneously hypertensive rats after a period of 1 hr for a dose of 25 mg/kg po; assay type: functional, Artery; how it was run: as §2
[16] = tested on: Rattus norvegicus; experiment: The antihypertensive activity as percentage fall in systolic blood pressure in spontaneously hypertensive rats after a period of 2 hr for a dose of 25 mg/kg po; NS=Not significant; assay type: functional, organism-based; set-up: dose 25 mg/kg; conditions: Artery; how it was run: as §2
[17] = tested on: Rattus norvegicus; experiment: The antihypertensive activity as percentage fall in systolic blood pressure in spontaneously hypertensive rats after a period of 3 hr for a dose of 25 mg/kg po; NS=Not significant; assay type: functional, organism-based; set-up: dose 25 mg/kg; conditions: Artery; how it was run: as §2
[18] = tested on: Rattus norvegicus; experiment: The antihypertensive activity as percentage fall in systolic blood pressure in spontaneously hypertensive rats after a period of 4 hr for a dose of 25 mg/kg po; NS=Not significant; assay type: functional, organism-based; set-up: dose 25 mg/kg; conditions: Artery; how it was run: as §2

SMILES: CN1CC2(CCN(CCc3c[nH]c4ccccc34)CC2)OC1=O
- logD [1]: 1.73
- Decrease in blood pressure [2]: inactive
- Decrease in blood pressure [3]: inactive
- Decrease in blood pressure [4]: inactive
- Decrease in blood pressure [5]: inactive
- Decrease in blood pressure [6]: 23%
- Decrease in blood pressure [7]: 8%
- Decrease in blood pressure [8]: 9%
- Decrease in blood pressure [9]: 18%

SMILES: CCC1NC(=O)OC12CCN(CC(O)C1COc3ccccc3O1)CC2 (stereo unspecified)
- Decrease in blood pressure [6]: 47%
- Decrease in blood pressure [7]: 32%
- Decrease in blood pressure [8]: 40%
- Decrease in blood pressure [9]: 43%

SMILES: CCC1NC(=O)OC12CCN(CCc1c[nH]c3ccccc13)CC2 (stereo unspecified)
- logD [1]: 1.95
- pA2 [10]: 6
- pA2 [11]: 7.6
- Decrease in blood pressure [12]: 39%
- Decrease in blood pressure [13]: 27% and 26%
- Decrease in blood pressure [14]: 17%
- Decrease in blood pressure [6]: 23%
- Decrease in blood pressure [7]: 17%
- Decrease in blood pressure [8]: 22%
- Decrease in blood pressure [9]: 27%

SMILES: CC(C)N1CC2(CCN(CC(O)C3COc4ccccc4O3)CC2)OC1=O (stereo unspecified)
- logD [1]: 2.05
- Decrease in blood pressure [15]: 14%
- Decrease in blood pressure [16]: inactive
- Decrease in blood pressure [17]: inactive
- Decrease in blood pressure [18]: inactive
- Decrease in blood pressure [12]: 26%
- Decrease in blood pressure [13]: 20% and 16%
- Decrease in blood pressure [14]: 16%
